Test results: ChEMBL document CHEMBL2163269, “Double-headed sulfur-linked amino acids as first inhibitors for betaine-homocysteine S-methyltransferase 2” (J Med Chem, 2012)
The source made the active and inactive calls. The calls are words filed in the database; no cut-off is given here.

Legend:
[1] = biological target: T1, S-methylmethionine--homocysteine S-methyltransferase BHMT2 (Homo sapiens) (UniProt Q9H2M3); assay: Inhibition of recombinant human BHMT2 expressed in Escherichia coli […] at 20 uM
T1 sequence (whole entry): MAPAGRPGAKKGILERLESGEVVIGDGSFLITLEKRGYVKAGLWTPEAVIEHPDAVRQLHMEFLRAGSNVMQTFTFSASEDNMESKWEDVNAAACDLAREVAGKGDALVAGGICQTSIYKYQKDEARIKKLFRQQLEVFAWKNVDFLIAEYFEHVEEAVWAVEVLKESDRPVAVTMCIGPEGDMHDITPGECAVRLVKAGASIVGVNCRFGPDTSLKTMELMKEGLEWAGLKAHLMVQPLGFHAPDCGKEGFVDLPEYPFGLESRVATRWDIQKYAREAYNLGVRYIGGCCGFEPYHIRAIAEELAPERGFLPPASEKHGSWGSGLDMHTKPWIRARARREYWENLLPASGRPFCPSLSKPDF
Outline: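 BHMT-2 copurified with BHMT, 0.2–1 μM total protein. Reaction: 0.25 mM SMM (0.3 μCi), 2.5 mM D,L-Hcy, 0.2 mM ZnCl2, 0.1% β-mercaptoethanol, 50 mM Tris/HCl pH 7.5, 60 min at 37 °C. Methanol stop, product isolated on Dowex 1×4. Percent inhibition at 20 μM, tetraplicates, means ± SEM.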

[2] = biological target: T2, Betaine--homocysteine S-methyltransferase 1 (Homo sapiens) (UniProt Q93088); assay: Inhibition of recombinant human BHMT expressed in Escherichia coli […] at 20 uM
T2 sequence (whole entry): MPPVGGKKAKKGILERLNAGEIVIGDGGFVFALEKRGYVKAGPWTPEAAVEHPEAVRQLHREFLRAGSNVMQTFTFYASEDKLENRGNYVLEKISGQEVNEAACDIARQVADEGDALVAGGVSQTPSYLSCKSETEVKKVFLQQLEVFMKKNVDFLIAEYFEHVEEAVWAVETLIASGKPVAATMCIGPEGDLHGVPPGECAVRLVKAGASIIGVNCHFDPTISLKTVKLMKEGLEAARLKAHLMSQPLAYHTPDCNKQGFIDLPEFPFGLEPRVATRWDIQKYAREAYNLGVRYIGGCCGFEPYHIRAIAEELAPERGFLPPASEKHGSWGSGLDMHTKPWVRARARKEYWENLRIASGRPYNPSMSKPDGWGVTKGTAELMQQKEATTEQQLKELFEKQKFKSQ
Outline: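 Human BHMT at 0.2 or 0.4 μM in 0.5 mL. 30 min at 37 °C, blanks without enzyme subtracted. Percent inhibition at 20 μM inhibitor in tetraplicates, means ± SEM.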

[3] = biological target: T3, Betaine--homocysteine S-methyltransferase 1 (Homo sapiens, UniProt Q93088); assay: Inhibition of recombinant human BHMT expressed in Escherichia coli […]
T3 sequence (Q93088 whole entry): T2 sequence (whole entry)
Outline: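 Human BHMT at 0.2 or 0.4 μM in 0.5 mL. Mix: 2 mM 14C-betaine (0.15 μCi), 1 mM fresh D,L-Hcy, 50 mM Tris/HCl pH 7.5, 0.07% β-mercaptoethanol. 30 min at 37 °C, ice-water stop, no-enzyme blank subtracted. At least nine inhibitor concentrations, duplicates. IC50 by nonlinear regression, ±SEM from three independent runs.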

[4] = biological target: T4, S-methylmethionine--homocysteine S-methyltransferase BHMT2 (Homo sapiens, UniProt Q9H2M3); assay: Competitive inhibition of recombinant human BHMT2 expressed in Escherichia coli […] by Dixon plot method in presence of D,L-homocysteine; conditions: read-out: Ki(app)
T4 sequence (Q9H2M3 whole entry): T1 sequence (whole entry)
Outline: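 BHMT-2 copurified with BHMT on chitin affinity. 0.2 mL reaction: 0.25 mM SMM (0.3 μCi), 0.2 mM ZnCl2, 0.1% β-mercaptoethanol, 50 mM Tris/HCl pH 7.5. D,L-Hcy varied 75–250 μM, inhibitor 0–300 nM. 60 min at 37 °C, methanol stop, Dowex 1×4 column. Triplicates, four separate measurements. Kiapp read from line intersection.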

[5] = biological target: T4, S-methylmethionine--homocysteine S-methyltransferase BHMT2; assay: Inhibition of recombinant human BHMT2 expressed in Escherichia coli […]
Outline: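 BHMT-2 stabilized by copurification with BHMT, 0.2–1 μM total protein. 0.2 mL: 0.25 mM radiolabeled SMM (0.3 μCi), 2.5 mM D,L-Hcy, 0.2 mM ZnCl2, 0.1% β-mercaptoethanol, 50 mM Tris/HCl pH 7.5. 60 min at 37 °C, Dowex separation. At least nine inhibitor concentrations in duplicate. IC50 by nonlinear regression, ±SEM of three independent runs.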

inhibition [1] | inhibition [2] | IC50 [3] | Ki [4] | IC50 [5] | Compound
inactive | Active | – | – | – | NC(CCSCCCCC(=O)O)C(=O)O (stereo not given)
60% | – | – | – | – | N[C@@H](CCSCCSCC[C@H](N)C(=O)O)C(=O)O
inactive | – | – | – | – | N[C@@H](CCSCSCC[C@H](N)C(=O)O)C(=O)O
> 90% | 28% | 76.6 µM | 0.077 µM | 3.6 µM | CC(CCSCC[C@H](N)C(=O)O)CCC(N)C(=O)O (mixture of isomers)
– | Active | – | – | – | CC(C)(CCSCC[C@H](N)C(=O)O)CCC(N)C(=O)O (mixture of isomers)
